The values that follow come from PubChem BioAssay.

Assay [1] in a line: OD615 S. cerevisiae growth inhibition, permissive medium, pilot counter-assay, permissive growth control for S. cerevisiae lifespan shortening project (AID 705). Particulars: OD615, 24 h, at 10 µM, hits give high values. In short, it runs like this:
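System: engineered DeaD yeast; Medium: permissive raffinose/galactose medium; Compound dosing: 10 µM single dose, 0.25% DMSO; Incubation: 4 h cell pre-growth, 24 h exposure at 30 °C; Technique: OD at 615 nm; Evaluation: growth inhibition from lowered OD615 after 24 h.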

The nature of assay [2]: Restrictive medium S. cerevisiae growth inhibition, OD615, pilot screen of yeast lifespan reduction project, restrictive growth control (AID 706;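 active = growth inhibition above a set limit, 3 SD over mean compound inhibition, in both replicates, cut at about 43% in these data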;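 also: modified DeaD lifespan yeast strain shifted to restrictive glucose medium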). Particulars: OD615, 48 h, at 10 µM, hits give high values. A digest of the protocol: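 Material: modified S. cerevisiae; buffer or medium: CSMM-D glucose medium; doses: one concentration, 10 µM final, 0.25% DMSO; incubation: 48 h compound exposure at 30 °C; detection: optical density at 615 nm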

A short description of assay [3]: viability gain of MRP-1-high H69AR cells under doxorubicin, pilot screen, MRP-1 activator project, CellTiter-Glo, duplicate (AID 807;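 active = viability increase at or above a cutoff of the median across tested compounds plus 3 SD, cut at about 8.5% in these data, passing the limit was not always enough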;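 also: compound pretreatment 18-22 h then 72 h combined with doxorubicin; 0% = doxorubicin alone and 100% = vehicle without doxorubicin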). Particulars: H69AR viability with doxorubicin, CellTiter-Glo luminescence; at 10 µM; hits give high values.
A short description of assay [4]: growth suppression of beta-catenin knockout HCT116, pilot screen, human colon tumor cells (AID 823;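 active = cell viability at or below a set limit in both duplicate runs, the limit being the all-compound median minus 4 SD, cut at about 23% in these data, passing the limit was not always enough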;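 also: 0% = wells killed by 20 µM Hyamine and 100% = untreated DMSO cell wells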). As to conditions: CellTiter-Glo, 60 h, at 10 µM, hits give low values.
A short description of assay [5]: growth suppression of PTEN-deleted HCT116, pilot screen, cell-based, HCT116 clonal line, CellTiter-Glo (AID 824;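 active = viability at or below 27.92% in each of two runs, the all-compound median minus 4 SD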;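 also: 0% = 20 µM Hyamine control and 100% = vehicle cell control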). As to conditions: 60 h, at 10 µM, hits give low values. In general terms: ATP-based viability assays read luminescence as a measure of living cells.
Assay [6] in a line: inhibitors of the yeast RAM network, pilot screen, dse1pr::URA3 reporter, 5-FOA selection (AID 869;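 active = inhibition over a set limit, the all-compound mean plus 3 SD, in both replicate runs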;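 also: 0% = DMSO wells with no growth and 100% = 10 µM 1-NA-PP1 with full growth; RAM network block rescues cells from 5-FOA so hits raise OD615 growth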). Particulars: S. cerevisiae dse1pr::URA3 5-FOA growth, OD615, 2 d; at 10 µM; hits give high values; strain carries analog-sensitive mutant Cbk1 kinase.
A short description of assay [7]: RAM signaling pathway blockade in yeast – S. cerevisiae, Pdr1DBD-CYC8 efflux-inhibited sensitized strain, primary screen (AID 1298;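 active = RAM network inhibition above 8.4% in each of two replicates, 3 SD over the compound average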;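 also: 0% = DMSO untreated cells without growth and 100% = 10 µM 1-NA-PP1 full growth; higher means more yeast growth rescued from 5-FOA killing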). As to conditions: S. cerevisiae cbk1-as DSE1-URA3 strain, 5-FOA growth OD615, 2 d; at 50 µM; hits give high values.

Unmarked numbers belong to inactive results. Inconclusive results are not listed. Activity calls are given as the source filed them.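 The calls were made as follows, unless noted: active = growth inhibition above 25% in both replicates, a cutoff set 3 SD above the mean; inconclusive = above 25% in only one replicate; inactive = the rest.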

As a reminder, the viability is a read-out of living cells in per cent, often relative to untreated cells. Broadly, the inhibition is the change of the read-out against control, counted positive when it falls.

With `COc1cc(OC)cc(C(=O)Nn2cc(C(=O)N3CCN(C)CC3)c3ccccc3c2=O)c1`, the growth inhibition was -6.21% in assay [1] and -7.65% in assay [2]. Further, the viability increase in assay [3] was -0.92%. Besides, the viability in assay [4] is 105%; in assay [5] it was 93.1%. Also, the inhibition in assay [6] is 1.17%. Besides, in assay [7], the RAM network inhibition is 3.86%.

As for `OCCNc1nc(Nc2ccccc2)nc(Nc2ccccc2)n1`, the growth inhibition in assay [1] was 14%; in assay [2] it was 4.96%. The viability increase in assay [3] was -1.23%. In addition, the figures for the viability in assay [4] and in assay [5] were 95.8% and 94%, respectively. Moreover, the inhibition in assay [6] is -0.245%. Moreover, in assay [7], the RAM network inhibition is -1.3%.

As to `O=C1c2oc3ccc(F)cc3c(=O)c2C(c2cccc(O)c2)N1CCCN1CCOCC1` (stereo not drawn), the growth inhibition is -6.24% in assay [1] and -8.16% in assay [2]. In assay [3], the viability increase is 0.39%. Further, the viability was 99% in assay [4] and 96.2% in assay [5]. In assay [6], the inhibition is 0.63%. Further, in assay [7], the RAM network inhibition is 0.27%.

Take `CCOC(=O)c1ccc(NC(=O)CN2C(=O)CSC2=O)cc1`: the growth inhibition in assay [1] was -1.29%; in assay [2] it was -0.27%. Besides, the viability increase in assay [3] was 1.63%. Further, the viability in assay [4] is 95.7%; in assay [5], 103%. For the same compound, the inhibition in assay [6] was 3.08%. Moreover, the RAM network inhibition in assay [7] is 4.03%.

For `Cc1ccc(NC2=CC(=O)CC(c3ccco3)C2)c(N)c1` (stereo not drawn), the growth inhibition is -4.58% in assay [1] and 5.45% in assay [2]. Further, in assay [3], the viability increase was -4.41%. Further, the viability in assay [4] is 81.2%; in assay [5], 86.5%. For the same compound, the inhibition in assay [6] was 0.07%. Also, in assay [7], the RAM network inhibition is 2.43%.

Take `CCCC(=O)NCCCc1nc2ccccc2n1CC`: the results for the growth inhibition in assay [1] and in assay [2] were -7.75% and 0.985%, respectively. In addition, the viability increase in assay [3] was 0.81%. Moreover, the results for the viability in assay [4] and in assay [5] were 100% and 101%, respectively. Also, the inhibition in assay [6] was -0.16%. In addition, the RAM network inhibition in assay [7] was 0.58%.

For the compound `COc1ccc(-c2nn(CC(=O)N(C)C)c(=O)c3ccccc23)cc1`, the growth inhibition was -7.62% in assay [1] and -6.71% in assay [2]. In assay [3], the viability increase was -1.08%. In addition, the viability in assay [4] is 99.8%; in assay [5], 86.4%. Further, in assay [6], the inhibition was 1.01%. Besides, the RAM network inhibition in assay [7] is 0.6%.

As for `Fc1ccc(CSc2nnc(-c3cccnc3)n2Cc2ccco2)cc1`, the growth inhibition in assay [1] was 1.42%; in assay [2] it was 10.1%. Besides, the viability increase in assay [3] was -2.14%. The viability in assay [4] is 90.8%; in assay [5] it was 99.8%. The inhibition in assay [6] is 1.94%. The RAM network inhibition in assay [7] is 2.25%.

As to `COc1ccc(Cc2nc(-c3ccc(-n4cccc4)cc3)no2)cc1`, the growth inhibition was 0.23% in assay [1] and -11.5% in assay [2]. In addition, the viability increase in assay [3] is 3.66%. In addition, the figures for the viability in assay [4] and in assay [5] were 98.3% and 88%, respectively. Besides, the inhibition in assay [6] is 3.82%. Moreover, the RAM network inhibition in assay [7] is 3.16%.

`Cc1ccc(-c2noc(CSc3nnnn3-c3ccccc3)n2)cc1`: the values for the growth inhibition in assay [1] and in assay [2] were -16.9% and 9.4%, respectively. Further, the viability increase in assay [3] is 2.8%. Also, the viability is 88.1% in assay [4] and 97.8% in assay [5]. Moreover, in assay [6], the inhibition is 1.95%. The RAM network inhibition in assay [7] is 7.44%.

Take `CCCSc1nc2c(cnn2-c2ccc(F)cc2)c(=O)[nH]1`: the growth inhibition in assay [1] was -5.3%; in assay [2], -3.29%. Also, the viability increase in assay [3] is -2.46%. For the same compound, the viability in assay [4] was 95%; in assay [5] it was 94.7%. Also, the inhibition in assay [6] was 0.82%. The RAM network inhibition in assay [7] was 2.71%.

For the compound `CCOC(=O)CN1CC23C=CC(O2)C(C(=O)Nc2ccc4c(c2)OCO4)C3C1=O` (stereo not drawn), the growth inhibition in assay [1] is -0.14%; in assay [2], 3.22%. In addition, the viability increase in assay [3] is -1.01%. Also, the viability in assay [4] is 107%; in assay [5] it was 103%. Further, the inhibition in assay [6] is 2.71%. For the same compound, in assay [7], the RAM network inhibition is 1.23%.

For the compound `Cc1cc(NC(=O)c2cn(C3CCCCC3)c(=O)c3c2c2ccccc2n3C)no1`, the growth inhibition in assay [1] was -5.84%; in assay [2] it was 11.9%. The viability increase in assay [3] was -3.21%. For the same compound, the viability in assay [4] and in assay [5] was 71.7% in each case. Moreover, the inhibition in assay [6] is 1.8%. In addition, the RAM network inhibition in assay [7] is 7.54%.

With `O=C(Cn1c(=O)oc2cc(S(=O)(=O)N3CCOCC3)ccc21)N1CCc2ccccc2C1`, the growth inhibition in assay [1] was -5.1%; in assay [2], -8.57%. In addition, in assay [3], the viability increase is -2.45%. For the same compound, the viability is 103% in assay [4] and 93.8% in assay [5]. Besides, the inhibition in assay [6] was 2.44%. For the same compound, the RAM network inhibition in assay [7] was 4.35%.

As to `CCCNc1nc2c(c(=O)n(C)c(=O)n2C)n1Cc1ccc(F)cc1`, the growth inhibition in assay [1] is -3.24%; in assay [2] it was -4.52%. For the same compound, the viability increase in assay [3] was -1.45%. Also, the viability is 78.8% in assay [4] and 79.1% in assay [5]. Besides, the inhibition in assay [6] was 0.88%. Also, in assay [7], the RAM network inhibition was 3.07%.

Turning to `Cn1c(NC(=O)c2ccccc2)cc(=O)n(C)c1=O`, the growth inhibition in assay [1] was -19%; in assay [2], -9.99%. For the same compound, the viability increase in assay [3] was -1.36%. Moreover, the viability in assay [4] was 100%; in assay [5] it was 93.8%. Moreover, in assay [6], the inhibition was 1.12%. Also, the RAM network inhibition in assay [7] was 1.26%.

Consider `CCS(=O)(=O)Nc1ccc(-c2ccc(NS(=O)(=O)CC)c(OC)c2)cc1OC`, for which the growth inhibition was -3.19% in assay [1] and -1.95% in assay [2]. The viability increase in assay [3] is -3.7%. For the same compound, the viability was 103% in assay [4] and 101% in assay [5]. For the same compound, the inhibition in assay [6] is 2.69%. The RAM network inhibition in assay [7] was 6.39%.

On to `COC(=O)c1cnn2c(C)c(Cc3cccc(F)c3)c(C)nc12`, for which the growth inhibition in assay [1] is -5.12%; in assay [2], -16%. In addition, in assay [3], the viability increase was -5.7%. The viability in assay [4] was 92.3%; in assay [5], 80.9%. In assay [6], the inhibition was 1.53%. For the same compound, the RAM network inhibition in assay [7] was 2.9%.

Regarding `CCCCCn1c(N2CCC(Cc3ccccc3)CC2)nc2c1c(=O)[nH]c(=O)n2C`, the growth inhibition is -14.9% in assay [1] and -29.9% in assay [2]. The viability increase in assay [3] is -8.6%. Besides, the viability in assay [4] is 15.1% (active); in assay [5] it was 12.8% (active). Moreover, the inhibition in assay [6] was 1.22%. Moreover, the RAM network inhibition in assay [7] is 7.3%.

Take `CN1C(=O)c2cccc(NC(=O)C3CCCCC3)c2C1=O`: the results for the growth inhibition in assay [1] and in assay [2] were -7.12% and 6.03%, respectively. For the same compound, the viability increase in assay [3] was -1.21%. The viability in assay [4] was 107%; in assay [5], 93%. The inhibition in assay [6] is 0.445%. Besides, the RAM network inhibition in assay [7] was -0.16%.

For `CC(=O)c1ccc(-n2nncc2C)cc1`, the growth inhibition in assay [1] was -4.02%; in assay [2], -11.6%. Moreover, the viability increase in assay [3] was -3.63%. Further, the viability in assay [4] is 108%; in assay [5] it was 95.6%. Moreover, the inhibition in assay [6] was 0.965%. Besides, in assay [7], the RAM network inhibition is 2.75%.

`C=CCNC(=O)c1ccc(C)cc1Cl`: the growth inhibition was -13.3% in assay [1] and -2.44% in assay [2]. In addition, in assay [3], the viability increase is -0.26%. Moreover, the viability in assay [4] was 95.5%; in assay [5], 94.5%. Moreover, the inhibition in assay [6] was 1.02%. The RAM network inhibition in assay [7] was 1.37%.

On to `Cc1ccc(-c2nc(CS(=O)CC(=O)NC3CCC(C)CC3)c(C)o2)cc1` (stereo not drawn), for which the results for the growth inhibition in assay [1] and in assay [2] were 2.73% and 11.8%, respectively. Also, the viability increase in assay [3] is 1.29%. Also, the viability in assay [4] was 84.8%; in assay [5] it was 94.8%. Moreover, the inhibition in assay [6] was 0.76%. The RAM network inhibition in assay [7] is 2.42%.

On to `Cc1ccc(Nc2nc(N3CCOCC3)nc(N3CCOCC3)n2)cc1`, for which the results for the growth inhibition in assay [1] and in assay [2] were -16.7% and -7.55%, respectively. For the same compound, the viability increase in assay [3] was -2.57%. Moreover, the results for the viability in assay [4] and in assay [5] were 64.2% and 65.7%, respectively. The inhibition in assay [6] is 1.06%. The RAM network inhibition in assay [7] is 2.07%.
